PubChem BioAssay AID1242 (PCMD, 2008)
Among all 120,000 compounds or so, about 20 (0.02%) were called active.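 How the source made its calls: active means inhibition above 30.3% in the primary screen of four-compound pools, then above 30% when the compound was retested; inconclusive means passed the primary limit but could not be retested; inactive means the rest.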 Only a selection was taken, and actives are over-represented in it overall.

Assay: Candida albicans biofilm persister killing – 4-compound mixtures, primary screen (AID 1242);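 further: compounds exposed to preformed 24 h biofilms for 48 h; 0% = untreated biofilm control and 100% = clotrimazole plus chlorhexidine kill blank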
Settings: C. albicans biofilm persisters + clotrimazole, fluorescence viability, primary screen in compound mixtures, active compounds read high; at 7.6 µM unless noted
Method in brief: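 Test system: C. albicans biofilms. Buffer or medium: RPMI/MOPS medium, pH 7.0. Timing: 48 h compound exposure at 37 °C. Technique: Alamar Blue fluorescence. Evaluation: percent inhibition of biofilm viability.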
In the case of `CC1Cc2ccccc2N1S(=O)(=O)c1ccc(Cl)nc1` (stereo unspecified), the inhibition is reported as 14.3% (inactive).
With `Cc1cc2nc(C(F)(F)F)cc(-c3cccs3)n2n1` the inhibition was 8.23% (inactive).
With `COc1ccc(C(=O)C2CCCN(C(=O)c3cc4nc(C)cc(C)n4n3)C2)cc1F` (stereo unspecified) the inhibition was 16.6% (inactive).
With `CCOC(=O)C1(Cc2cccc(OC)c2)CCN(C(C)COC)CC1` (stereo unspecified) the inhibition was 14.5% (inactive).
In the case of `NCC(=O)c1cccc2ccc[n+]([O-])c12`, the inhibition is reported as 12.9% (inactive).
For `N=c1c2c3c(sc2ncn1N)CCCC3`, the inhibition was 20.4% (inactive).
With `CCOC(=O)CN1CCC(c2ccccc2)CC1` the inhibition was 13.7% (inactive).
With `Cc1cc(N)n(-c2ccc(S(=O)(=O)N3CCCC3)cc2[N+](=O)[O-])n1` the inhibition was 11.7% (inactive).
With `CC(=O)c1cccc(-n2nnnc2SCC(=O)NNC(=O)C2CCCCC2)c1` the inhibition was 5.73% (inactive).
In the case of `C/C(=N/Nc1ccc(Cl)cc1)c1cnnc(-c2ccccc2)n1`, the inhibition is reported as 7.24% (inactive).
With `COc1ccc(Cl)cc1N(CC(=O)N/N=C/c1ccc(OCC(N)=O)cc1)S(C)(=O)=O` the inhibition was 20.2% (inactive).
In the case of `S=C(NCCc1ccccc1)N1CCn2cccc2C1c1ccncc1` (stereo unspecified), the inhibition is reported as 11.1% (inactive).
In the case of `COc1ccccc1C(c1nnnn1CC1CCCO1)N1CCN(c2ccccc2)CC1` (stereo unspecified), the inhibition is reported as 29.3% (inactive).
In the case of `COc1ccc(NC(=O)CSc2nnc(-c3ccccc3F)n2C2CC2)cc1S(N)(=O)=O`, the inhibition is reported as 7.66% (inactive).
In the case of `O=C(Cn1c(N2CCN(C/C=C/c3ccccc3)CC2)nc2ccccc21)c1ccccc1`, the inhibition is reported as 9.46% (inactive).
For `CCC(C)(C)NC(=O)CN(C(=O)CCC(=O)Nc1cc(C)ccn1)c1ccc2c(c1)OCCO2`, the inhibition was 1.7% (inactive).
In the case of `Cc1ccc(OCC(=O)NC(C)c2ccccc2)c([N+](=O)[O-])n1` (stereo unspecified), the inhibition is reported as 8.35% (inactive).
For `CCc1cc2c(=O)c(-c3nc4ccccc4n3C)c(CCCC(=O)O)oc2cc1OC(=O)C(C)(C)C`, the inhibition was 14.2% (inactive).
With `COC(=O)Cc1ccc(NC(=S)NCc2ccco2)cc1` the inhibition was 1.39% (inactive).
In the case of `Cc1ccc(Cl)cc1NC(=O)C1CCN(S(C)(=O)=O)CC1`, the inhibition is reported as -19.3% (inactive).
For `CSc1nc(C)nc(C2CC2)c1C#N`, the inhibition was 26.1% (inactive).
For `CCc1nc2sc(C(=O)O)c(N)c2c2c1CCCC2`, the inhibition was 17.7% (inactive).
In the case of `O=C1Nc2cc(Cl)c(Cl)cc2N(O)N1c1ccccc1Cl`, the inhibition is reported as 16.7% (inactive).
With `CC1=CC=CC2=N/C(=N\S(=O)(=O)c3ccc(F)cc3F)c3ccccc3CN12` the inhibition was 14.1% (inactive).
In the case of `NNC(=O)c1cccc(COCC(F)(F)C(F)F)c1`, the inhibition is reported as 11.2% (inactive).
For `CC(C)(C)n1nc2c(c1NC(=O)c1cc3ccccc3o1)CSC2`, the inhibition was 8.07% (inactive).
For `CC(=O)NC(=S)Nc1ccc(NC(=O)c2cccnc2)cc1`, the inhibition was 26.7% (inactive).
In the case of `CN(c1ccccc1)S(=O)(=O)c1ccc(Cl)c(C(=O)OCC(N)=O)c1`, the inhibition is reported as 9.93% (inactive).
For `COc1ccc2nc(Nc3nc(-c4ccncc4)cs3)sc2c1`, the inhibition was 12.3% (inactive).
For `COCCCNC(=O)Cn1c(=O)n(Cc2ccccc2Cl)c(=O)c2cc(OC)c(OC)cc21`, the inhibition was 5.13% (inactive).
With `COc1ccc(N=C(C)c2sc3ccccc3c2O)cc1` the inhibition was 24.2% (inactive).
In the case of `Cc1ccc(Cl)c(OCC(=O)NN2CCN(C)CC2)c1`, the inhibition is reported as 16.5% (inactive).
For `CC1=C(C)CC(C(=O)NC(C)CCc2ccccc2)C(C(=O)O)C1` (stereo unspecified), the inhibition was -32% (inactive).
With `C/C(CCc1ccccc1)=N\NC(=O)c1ccc(CN2CCOCC2)cc1` the inhibition was 20.4% (inactive).
With `COc1ccc(S(=O)(=O)N(C)CC(=O)N2CCCC2)cc1Cl` the inhibition was 15.4% (inactive).
In the case of `COc1ccc(/C=N/NC(=O)CNC(=O)c2ccc(S(=O)(=O)N3CCCC3)cc2)c(OC)c1`, the inhibition is reported as 1.69% (inactive).
With `O=C(Cc1ccc(F)cc1)N/N=C/c1ccc2c(c1)OCO2` the inhibition was -22.6% (inactive).
For `Cc1nnc(Nc2ccccc2F)s1`, the inhibition was 16.6% (inactive).
With `CCC(=O)c1ccc(N2CCN(C(=O)c3cc([N+](=O)[O-])ccc3F)CC2)c(F)c1` the inhibition was -4.84% (inactive).
With `Cn1c(SCC(=O)NC2CCCCC2)nnc1-c1ccc(N)cc1` the inhibition was 21.9% (inactive).
In the case of `COc1ccc(C(=O)NCC(=O)N/N=C/c2ccc([N+](=O)[O-])s2)cc1OC`, the inhibition is reported as 20.6% (inactive).
With `C/C(=N/OC(=O)c1c(-c2c(F)cccc2Cl)noc1C)c1cnccn1` the inhibition was 10.3% (inactive).
With `CC(=O)N/C(=C\c1ccc(F)cc1)C(=O)NC(Cc1ccccc1)C(=O)O` (stereo unspecified) the inhibition was 14.6% (inactive).
For `N#Cc1c(NCCO)ccc([N+](=O)[O-])c1NCCO`, the inhibition was 15.9% (inactive).
In the case of `Nn1c(SCc2ccccc2)nnc1C1CCCCC1`, the inhibition is reported as 25.1% (inactive).
With `Cc1ccc(C(=O)O)cc1N1C(=O)CCCC1=O` the inhibition was 29.3% (inactive).
In the case of `O=C(O)CC/C(=N\NC(=O)c1ccc(F)cc1)c1ccc(Br)cc1`, the inhibition is reported as 0.26% (inactive).
For `O=C1COc2ccc(C(=O)COC(=O)c3cccnc3Cl)cc2N1`, the inhibition was 3.67% (inactive).
With `Cn1c(=O)c2c(ncn2CC(=O)N/N=C/c2cn[nH]c2-c2ccc(F)cc2)n(C)c1=O` the inhibition was 8.1% (inactive).
With `CCOC(=O)c1c(CN(C)C)n(-c2ccccc2)c2cc(Br)c(O)cc12` the inhibition was 6.02% (inactive).
For `O=C(NCCN1CCOCC1)c1ccc2c(c1)N(Cc1ccc(Cl)cc1)CCS2`, the inhibition was -21.2% (inactive).
In the case of `Cc1cccc(NC(=S)NCCc2ccc(F)cc2)c1C`, the inhibition is reported as 13.3% (inactive).
For `Cc1ccc(N2C(=O)SC(N(CC(=O)O)c3ccc(C)cc3)C2=O)cc1` (stereo unspecified), the inhibition was 30.1% (inactive).
For `COc1cc(OC)c(C(=O)OCC(=O)N2CC(=O)Nc3ccccc32)cc1OC`, the inhibition was 16% (inactive).
With `Cc1nn(C)c(C)c1CN(C(=O)CCc1nnc(Cc2c[nH]c3ccccc23)o1)C(C)C` the inhibition was 21.1% (inactive).
With `C/C(=N\NC(=O)c1cccnc1)c1ccc(-c2ccccc2)cc1` the inhibition was 11.8% (inactive).
For `Cc1ccc(S(=O)(=O)N(CC(=O)NN=C2CCN(C)CC2)c2ccc(F)cc2)cc1`, the inhibition was 12.2% (inactive).
With `CC(CO)(CO)NC(=O)c1ccc(=O)[nH]n1` the inhibition was 20.4% (inactive).
With `NNC(=O)C1CC(O)CN1S(=O)(=O)c1ccc(Cl)cc1` (stereo unspecified) the inhibition was -0.83% (inactive).
For `Cc1ccccc1NC(=O)NNC(=O)OC(C)(C)C`, the inhibition was 17.1% (inactive).
For `COc1ccc(C(=O)CSc2nnnn2C)c(OC)c1`, the inhibition was 0.17% (inactive).
